The EternaBench riboswitch data

Test system: MS2 coat protein
Experiment: apparent Kd, MS2 coat protein; higher = weaker binding; RNA-MaP array; FMN 200 µM where present
Procedure, shortened: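 Binding was read on Illumina sequencing-chip clusters where stalled E. coli RNA polymerase had transcribed each design. A titration of SNAP-549-labelled MS2 coat protein began at 0.7 or 1.5 nM and doubled to 3 µM, once without ligand and once with constant ligand, in 100 mM Tris-HCl pH 7.5, 80 mM KCl, 4 mM MgCl2, BSA, DTT, yeast tRNA and Tween-20. The apparent Kd is the median of filtered per-cluster binding-curve fits, based on green signal normalised to red-channel RNA signal and control-cluster median Fmax.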

[1] = designed as: OFF switch for flavin mononucleotide, no ligand
[2] = ligand present: flavin mononucleotide, designed as: OFF switch for flavin mononucleotide
[3] = designed as: ON switch for flavin mononucleotide, no ligand
[4] = ligand present: flavin mononucleotide, designed as: ON switch for flavin mononucleotide

Sequence	apparent Kd [1] [nM]	apparent Kd [2] [nM]	apparent Kd [3] [nM]	apparent Kd [4] [nM]
GCUCGUAGACAGAAGGCGACAUGAGGAUCACCCAUGUUGGCUCGGGUAUGACCAAUCCGCAUGAUCGAGGAUAUGUCCGCGGGC	287	16.4		
GCGAGUAAAGCAGGAUAUCUAAUAUCACGGAAACAUGAGGAUCACCCAUGUAGAGAAGGGCUAAGUCAUACAAUUCGAACUCGC	14.1	10.5		
GAUCGCCAUGUCAGGAUAUCUUGUAUACCCACGUUAGAGAAGGGACAUGAGGAUCACCCAUGUACCCUGGUUUU		16.4		
GACUAGGCAGGAUAUACAUGAGGAUCACCCAUGUGUCUGCGAUAGGCACGUGAUUACUGUAGAAGGGCCUUGAC		44.1		
GUAGCAUACAGAGGAUAUUCAAAACCGGAAACGGACAUGAGGAUCACCCAUGUGGCGAAAGCCUGGGAGAAGGCUGAAUGCUAC			28.6	14.2
GCAUUGAUAACAGGAUAUAUGAAUCCUACAUGAGGAUCACCCAUGUAGGUGAUCAGCCGCGAUUAGUAGAAGGGUUAUCAAUGC			11.4	6.43
GUGACGAUGUAAGGAUAUGCUGAGGAUAACUCAGCAGAAGGUACAUGAGGAUCACCCAUGUAAAUAAUAAGAAAUAAACGUCAC	16.6	24.1		
UCUCGACAUGAGGAUCACCCAUGUCAGGAUAUUGUAUUGGAGGUUUUUUACCUUAUGGCAAGAAGGGAUGUGUG	20.6	21.6		
CAGCCCUGAGGAUAUCCCUCCUUGUACAUGAGGAUCACCCAUGUUCUCCUCUGGGCCUUGGGAGAAGGCAGAUCUC	56.9	49.5		
UUUGCAACAUGAGGAUCACCCAUGUAGGAUAUCGCUAUUGUAAUCAUGAAACAUGAUUACAAUAGCGAGAAGGACAUAUGCUUU	20.1	18.3		
CCUGUACAUGAGGAUCACCCAUGUUAGGAUAUUCAGCCCGUCGAGUAUAAGGGUUUAAGAAGAAGGGACGUGGC	15.4	16.1		
GCGUUAGAAACACAUGUAUUACAUGAGGAUCACCCAUGUUACUAGGAUAUGUAUUAGAAUUUACAACAGAAGGAGUAAGAACGC	10.8	14.6		
GGAUAGGACAGAGGAUAUACGUGCUAGAGAUACUCGCAAAAUUUCCUCACAUGAGGAUCACCCAUGUAGAAGGCUGUCCUAUCG	93	436		
GAAUGGGUAGAGGAUAUCGCCAUUUCAUCGAGGUGAGAAGGUUACACAUGAGGAUCACCCAUGUCGCCAUUAGC	66.5	56.7		
GGUACUCAAAGAGUAUCAAUACGAACAUGAGGAUCACCCAUGUAGGAUAUGCUACUCAAAGAGUAGCAGAAGGACAUGUGCCUA	16.2	91.3		
AUCAGCUCGUCAGGAUAUACGUCACUGCGUCAGCAGUGUGCUAAGAUCACAUGAGGAUCACCCAUGUAGAAGGGACGAGCUGAU	5.83	22.1		
UAGUAGAUCCGAGGAUAUACAAUCCGGAAACGGUACAUGAGGAUCACCCAUGUAGAAGGCGGAUCUACAGGUACUAAAGUACCA	5.68	7.82		
ACCCUGUCAGGAUAUCCUGCUGUGCGGCCUCUGUAUUCAAGGGAGAAGGGACAUGAGGAUCACCCAUGUAUGAG	40.6	47.5		
AAGAAACAUGAGGAUCACCCAUGUAAAUUUAAGAGAGGAUAUCGUACAUGGAAGAUUUAACGAGAAGGCUCUAGAA			26	16.1
UAAGUACAGAAGUACUCCGGGUCCAGAAGGGACAUGAGGAUCACCCAUGUACCGUUGAUUGCUUGUCAGGAUAUGGACCCGGCC	6.83	25.7		
GUCGGAAACGACAAAAGUAGCAUAGGAGAAGGUUCAUUAAACAUGAGGAUCACCCAUGUAAUUGGAAAGGAUAUCCUAUGCUAC			5.04	5.06
CAGGGUUCGUGAAUAAGCUAGCUUCGAGAAGGGCCACAUGAGGAUCACCCAUGUCAGCGAAAACGGCAGGAUAUCGAGGGUGAG			147	48.4
GCCGAGUGAGGAUAUACAUGAGGAUCACCCAUGUAAACACGAAAGCAAGUGUCCCUCAGUAGAAGGCGCCUGGA	14.2	16.6		
GAUUGACGACAAUUACAUGAGGAUCACCCAUGUUGUAGUAUGCAGGAUAUGUGGUAUAUUAUUUAACAGAAGGGCAAUAAUUUU			81	42.4
GCUGACGAUGUAGGAUAUCAGUAUAAUAAAUACUGAGAAGGACAUGAGGAUCACCCAUGUAACUCACGUCAGCAGAGGAAACUC	17.6	20.4		
AAUAUGUGAGGAUAUAUCCACCGCGUAGGCUCGCGGUGACAAUAGAAGGUACAUGAGGAUCACCCAUGUAGGGA	67.7	36.9		
CCAUACCGAGGAUAUACAUGAGGAUCACCCAUGUCAAAACCACGUGUACGGCGGUCUUGUAGAAGGCGGAAAUA	11	16		
CCACUCGGUGAGAAGGCGCCGGCGUCCGCGAGGCGAGGAUAUCACAUGAGGAUCACCCAUGUGGGCAUGAAGAUUGCCACUAGG	61.3	152		

Sequence	apparent Kd [1] [nM]	apparent Kd [2] [nM]	apparent Kd [3] [nM]	apparent Kd [4] [nM]
GGUAGACAAAGUCUACCAUUACGAACAUGAGGAUCACCCAUGUAGGAUAUGCUACUCAAAGAGUAGCAGAAGGACAUGUGUCUU	29.8	143		
UCGUUUAUACAAGGAUAUCAAUUUUAGCUUAAUUCAACAUGAGGAUCACCCAUGUAACUAUGGAGUGAGAAGGUGUAAUGGCUU			522	222
CGGACCCGAGGAUAUCGUAAACCCGACAUGAGGAUCACCCAUGUCAUCCUCACGGCGCCACGAGAAGGCGGUGUUA	24.2	75.7		
AAUUAUUAUCGAGGAUAUCGUAUUGAAAUAAUAUGAGAAGGCGGGAUAAACAUGAGGAUCACCCAUGUGAGCCUGAUGCUUGUG	19.2	35.4		
CCGGUUGGCGCAGGAUAUACAUGAGGAUCACCCAUGUUCAUCAGGAUCACCGAUGAGUUUUUGUUGUAGAAGGGUGGCCCGGCC	35.2	37.2		
GCAACGCCUGACAUGAGGAUCACCCAUGUUAGAUUGUUAUGUCAGGAUAUAGUCUAGAAACUAGACUAGAAGGGAUGUGUUGCU			703	131
GGGUGAUCUUUAGGAUAUCCCGCGCCAAAGUGCGUUUAUACUACAUGAGGAUCACCCAUGUAACGGGAGAAGGGAGGAAGCCCG			81.7	29
AGAUUCAUGGCCCGUUUGGGCCCACAUGAGGAUCACCCAUGUGAGGAUAUGACGUACCUGACUCGUCAGAAGGCGCAUGCGAAA	7.45	16.7		
GCAACGCCUGACAUGAGGAUCACCCAUGUUAGAUUGUUAUGUCAGGAUAUUGUCGCGAAAUGUGAUGAGAAGGGAUAUGUUGCU			480	48.8
CGAGAUCUUGAGAAGGCAUAAUAUAUAAUACCACAUGUUUACAUGAGGAUCACCCAUGUUUCCAAUGAGGAUAUCAGGAUUUCG	19.6	14.8		
AGUCGGAGCAGAGGAUAUUACAUGAGGAUCACCCAUGUAAAUGGAAUAAGCUGGAAACAGCAAUGUAAGAAGGCUGCUCCGACA	67.4	540		
AUCAACCAGGCAGGAUAUCAAUGUGGCCUCAUCGUACACCCUCGCAACAUGAGGAUCACCCAUGUUGAGAAGGGCCAAUUGAGA	8.52	8.99		
CGGUCGAUGUAAGGAUAUCGACUGGAUAACAGUCGAGAAGGUACAUGAGGAUCACCCAUGUAAACCUAUAAUAAAUAACGACCG	11.2	14.6		
UUGUCGCAUGUAGGAUAUGUAUGUUAUUAUCAUACAGAAGGACAUGAGGAUCACCCAUGUGUAUUAUUAUUAUAUGUUACAUAU	20.4	19.8		
AAAAUCAAUAGAGGAUAUUCAUACACUACAUACGGAGAAGGCUAACAAUCAUGAGGACAUGAGGAUCACCCAUGUUGUGACCAU			25.9	17.1
AAACAAGGAUCAGGAUAUGUGAAAGUAGACCGACAUGAGGAUCACCCAUGUACGACAAGACUCGUACAGAAGGGAUGCACAUGA			73.3	165
UCAAAGCCAUUUUGGCGAGUCACAUGAGGAUCACCCAUGUAACAGGAUAUCGAUUGGCUUCCCGGCGAGAAGGGUUACUAGGGA	10.8	15.5		
GAUCUGUGGCUUUCGCUUUGUUCACAUGAGGAUCACCCAUGUAGAAGGUAGCGGUUGAAAUUCGCUGAGGAUAUACAUAGGUGC	24.4	52.7		
CUUUCGUGAGGAUAUGUGGCUUCGAACGUGAGAUCGAGGCUACAGAAGGCACAUGAGGAUCACCCAUGUUCCUC	34.3	395		
UCGCGGGAGCAGAAGGGAUAGGCCUAUUGUCGUGAGGUCUACACUUAACAUGAGGAUCACCCAUGUCAGGAUAUGCCCACGCGA	4.68	4.64		
AGUGUCAUCGAGAAGGCCUCGACAUGAGGAUCACCCAUGUUGUAAUAUGGGAGGAUAUCGAUGAUACAGCUACGUUUCGUAGCA			40.3	13.4
GCUUUAGCACAUGAGGAUCACCCAUGUAGCGUGGGCUUACACAGAAGGGCAAACCGUUACGGGAUGUAGGAUAUGUGCAAAAUG			196	68.6
AAAAUAAGAACAGGAUAUGUGGGUUCGAAGAGCAAAACUCUCCACAUGAGGAUCACCCAUGUGCCACAGAAGGGUUCGGGUGAU			66.9	12.4
AGCUACGUUUCGUAGCAGCUAGGUGAGGAUAUCCUUUACAUGAGGAUCACCCAUGUUUAGCCAUGGGAGAAGGCGCCUAGAAAG			1090	113
AUCAGCUCGUCAGGAUAUACGUCACUGCGUCAGCAGUGAGGUAAGAUCACAUGAGGAUCACCCAUGUAGAAGGGACGAGCUGAU	6.09	13.2		
UGGUACAUGGGAGGAUAUGGGUUGAUAACAUGAGGAUCACCCAUGUUAAAUAAGCCGAGAGGCUACUAGAAGGCCCAUGUACCU			819	28.9
GUGGAGGGUUGAGGAUAUUGAAUACAUAUGUUUAACAUGAGGAUCACCCAUGUGGGUUGCGGUAUCGAGAAGGUAAAUUGCUGG			97.2	109
